Activity calls are given as the source filed them.
Legend:
[1] = target: Kappa-type opioid receptor (Cavia porcellus, UniProt P41144); format: cell membranes, Brain, Membranes
Mu-type opioid receptor [2] = target: T1, Mu-type opioid receptor (Rattus norvegicus, UniProt P33535); assay: Displacement of [3H]DAMGO from MOR in Wistar rat brain membranes after 60 mins by liquid scintillation analysis; format: cell membranes
Cannabinoid receptor [3] = target: T2, Cannabinoid receptor (Rattus norvegicus, UniProt Q9QZN9+P20272); format: cell membranes, Wistar, Brain, Membranes
Rattus norvegicus [4] = assay: Effect on nociception of the contralateral paw in rat model of sodium iodoacetate-induced osteoarthritis assessed as paw withdrawal threshold in late phase at 7 ug administered as intrathecal injection measured after 60 to 90 mins by Von Frey test (reference value: 43 +/- 3.4 g); format: ADME, organism-based; conditions: in vivo, icv_or_intrathecal
Mu-type opioid receptor [5] = target: T1, Mu-type opioid receptor; assay: Agonist activity at MOR in Wistar rat brain membranes after 60 mins by [35S]-GTPgammaS binding assay; format: functional, cell membranes
Rattus norvegicus [6] = assay: Antiallodynic activity in sodium iodoacetate-induced rat model of osteoarthritis assessed as increase in maximum effect in early phase at 7 ug administered as intrathecal injection measured up to 45 mins by Von Frey test; format: functional, organism-based
Rattus norvegicus [7] = species on record: Rattus norvegicus; conditions: Wistar, Brain, Membranes, at 10 µM
Rattus norvegicus [8] = assay: Effect on nociception of the contralateral paw in rat model of sodium iodoacetate-induced osteoarthritis assessed as paw withdrawal threshold in early phase at 7 ug administered as intrathecal injection measured up to 45 mins by Von Frey test (reference value: 44 +/- 2.4 g); format: ADME, organism-based; conditions: in vivo, icv_or_intrathecal, 0.75 h
Cannabinoid receptor [9] = target: T2, Cannabinoid receptor; assay: Displacement of [3H]JWH-018 from CB1R/CB2R in Wistar rat brain membranes after 60 mins by liquid scintillation analysis; format: cell membranes
[10] = Agonist activity at MOR/CB1R/CB2R receptor in Wistar rat brain membranes after 60 mins by [35S]-GTPgammaS binding assay; format: cell membranes
Rattus norvegicus [11] = assay: Antiallodynic activity in sodium iodoacetate-induced rat model of osteoarthritis assessed as reduction in maximum effect in late phase at 20 ug administered as intrathecal injection measured up to 60 to 90 mins by Von Frey test; format: functional, organism-based
Rattus norvegicus [12] = assay: Effect on nociception of the contralateral paw in rat model of sodium iodoacetate-induced osteoarthritis paw withdrawal threshold in late phase at 20 ug administered as intrathecal injection measured after 60 to 90 mins by Von Frey test (reference value: 43 +/- 3.4 g); format: organism-based; conditions: in vivo, icv_or_intrathecal
Rattus norvegicus [13] = assay: Effect on nociception of the contralateral paw in rat model of sodium iodoacetate-induced osteoarthritis paw withdrawal threshold in early phase at 20 ug administered as intrathecal injection measured up to 45 mins by Von Frey test (reference value: 44 +/- 2.4 g); format: organism-based; conditions: in vivo, icv_or_intrathecal, 0.75 h
Rattus norvegicus [14] = assay: Antiallodynic activity in sodium iodoacetate-induced rat model of osteoarthritis assessed as increase in maximum effect in early phase at 20 ug administered as intrathecal injection measured up to 45 mins by Von Frey test; format: functional, organism-based
[15] = target: T3, Cannabinoid receptor (Rattus norvegicus) (UniProt Q9QZN9+P20272); assay: Displacement of [3H]JWH-018 from CB1R/CB2R in Wistar rat brain membranes assessed as maximum efficacy at 10 uM by liquid scintillation analysis; format: cell membranes
In short: (§1)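 Whole rat brain membranes (cerebellum removed; 0.3–0.5 mg/mL protein) in 50 mM Tris-HCl pH 7.4 with 2.5 mM EGTA, 5 mM MgCl2 and 0.5 mg/mL fatty-acid-free BSA, 30 °C. Kinetics used 0.6 nM [3H]JWH-018: association over 0–90 min, dissociation started with 10 µM JWH-018 after 60 min. Saturation over 0.5–35 nM. Competitors at 10^-11–10^-5 M, 60 min. Nonspecific binding with 10 µM JWH-018. Filtration onto PEI-soaked GF/B filters; n≥3.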

[16] = target: T3, Cannabinoid receptor (Rattus norvegicus); assay: Agonist activity at CB1R/CB2R in Wistar rat brain membranes after 60 mins by [35S]-GTPgammaS binding assay relative to control; format: functional, cell membranes
In short: (§2)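 Rat brain membranes (30 µg protein/tube) incubated 60 min at 30 °C with 0.05 nM [35S]GTPγS and ligand at 10^-10–10^-5 M. Buffer: 50 mM Tris-HCl pH 7.4 with 30 µM GDP, 100 mM NaCl, 3 mM MgCl2, 1 mM EGTA. […] Nonspecific binding taken with 10 µM GTPγS; basal set as 100%. Filtration and scintillation counting; n≥3.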

[17] = target: Delta-type opioid receptor (Rattus norvegicus, UniProt P33533); assay: Displacement of [3H]Ile5,6-deltorphin-2 from DOR in Wistar rat brain membranes after 60 mins by liquid scintillation analysis; format: cell membranes
[18] = target: T3, Cannabinoid receptor (Rattus norvegicus); assay: Displacement of [3H]JWH-018 from CB1R/CB2R in Wistar rat brain membranes at 10 uM by liquid scintillation analysis relative to control; format: cell membranes
In short: as §1

Cannabinoid receptor [19] = target: T2, Cannabinoid receptor; assay: Displacement of [3H]JWH-018 from CB1R/CB2R in Wistar rat brain membranes assessed as dissociation constant by liquid scintillation analysis; format: cell membranes
In short: as §1

[20] = target: T3, Cannabinoid receptor (Rattus norvegicus); assay: Displacement of [3H]JWH-018 from CB1R/CB2R in Wistar rat brain membranes assessed as specific binding at 10 uM up to 90 mins by liquid scintillation analysis relative to control; format: cell membranes
In short: as §1

Cannabinoid receptor [21] = target: T2, Cannabinoid receptor; assay: Agonist activity at CB1R/CB2R in Wistar rat brain membranes after 60 mins by [35S]-GTPgammaS binding assay; format: functional, cell membranes
In short: as §2

Cannabinoid receptor [22] = target: T2, Cannabinoid receptor; assay: (§3) Displacement of [3H]JWH-018 from CB1R/CB2R in Wistar rat brain membranes assessed as dissociation rate constant at 10 uM by liquid scintillation analysis; format: cell membranes
In short: as §1

[23] = target: T3, Cannabinoid receptor (Rattus norvegicus); assay: as §3; format: cell membranes
In short: as §1

[24] = target: T3, Cannabinoid receptor (Rattus norvegicus); assay: Displacement of [3H]JWH-018 from CB1R/CB2R in Wistar rat brain membranes assessed as pseudo-first order rate constant at 10 uM up to 90 mins by liquid scintillation analysis; format: cell membranes
In short: as §1

Rattus norvegicus [25] = species on record: Rattus norvegicus; assay: Agonist activity at MOR/CB1R/CB2R in Wistar rat brain membranes after 60 mins by [35S]-GTPgammaS binding assay relative to control; format: cell membranes
In short: as §2

[26] = target: Mu-type opioid receptor (Rattus norvegicus) (UniProt P33535); assay: Agonist activity at MOR in Wistar rat brain membranes at 10 uM in presence of naloxone after 60 mins by [35S]-GTPgammaS binding assay relative to control; format: functional, cell membranes
In short: (§4)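 Rat brain membranes (30 µg protein/tube) incubated 60 min at 30 °C with 0.05 nM [35S]GTPγS and ligand at 10^-10–10^-5 M. Buffer: 50 mM Tris-HCl pH 7.4 with 30 µM GDP, 100 mM NaCl, 3 mM MgCl2, 1 mM EGTA. Nonspecific binding taken with 10 µM GTPγS; basal set as 100%. Filtration and scintillation counting; n≥3.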

Mu-type opioid receptor [27] = target: T1, Mu-type opioid receptor; assay: Agonist activity at MOR in Wistar rat brain membranes in presence of naloxone after 60 mins by [35S]-GTPgammaS binding assay; format: functional, cell membranes
In short: as §4

[28] = target: T4, Cannabinoid receptor 2 (Rattus norvegicus) (UniProt Q9QZN9); assay: Agonist activity at CB2R in Wistar rat brain membranes at 10 uM in presence of AM630 after 60 mins by [35S]-GTPgammaS binding assay relative to control; format: functional, cell membranes
T4 sequence (whole entry): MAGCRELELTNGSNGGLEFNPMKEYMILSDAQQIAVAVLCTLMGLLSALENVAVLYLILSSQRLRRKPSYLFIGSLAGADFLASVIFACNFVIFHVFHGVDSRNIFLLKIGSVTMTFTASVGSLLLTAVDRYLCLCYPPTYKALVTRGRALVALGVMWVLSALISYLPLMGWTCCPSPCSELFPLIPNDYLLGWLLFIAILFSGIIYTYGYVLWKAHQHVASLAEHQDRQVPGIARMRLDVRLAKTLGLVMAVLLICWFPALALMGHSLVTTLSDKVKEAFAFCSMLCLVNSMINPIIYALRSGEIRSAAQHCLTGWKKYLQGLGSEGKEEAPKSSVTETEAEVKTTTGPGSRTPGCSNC
In short: as §2

[29] = target: Cannabinoid receptor 1 (Rattus norvegicus) (UniProt P20272); assay: Agonist activity at CB1R in Wistar rat brain membranes at 10 uM in presence of rimonabant after 60 mins by [35S]-GTPgammaS binding assay relative to control; format: functional, cell membranes
In short: as §2

Cannabinoid receptor 1 = Cannabinoid receptor 1 (Rattus norvegicus, UniProt P20272); assay: Agonist activity at CB1R in Wistar rat brain membranes in presence of rimonabant after 60 mins by [35S]-GTPgammaS binding assay; format: functional, cell membranes
In short: as §2

Cannabinoid receptor 2 = target: T5, Cannabinoid receptor 2 (Rattus norvegicus, UniProt Q9QZN9); assay: Agonist activity at CB2R in Wistar rat brain membranes in presence of AM630 after 60 mins by [35S]-GTPgammaS binding assay; format: functional, cell membranes
T5 sequence (Q9QZN9 whole entry): T4 sequence (whole entry)
In short: as §2

Mus musculus = assay: Antinociceptive activity in CD-1 mouse assessed as increase in thermal latency at 10 mg/kg, iv after 15 to 120 mins by hot plate technique; format: functional, organism-based
In short: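 Male CD-1 mice (25 g) given 10 mg/kg i.v. in 10 mL/kg; vehicle saline with 5% DMSO. Hot plate held at 55.0 °C. Latency to paw lick or jump, cut-off 60 s, read at 15–120 min. Baseline is the mean of three pre-test readings. Data given as %MPE; n=6/group.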

Rattus norvegicus [30] = species on record: Rattus norvegicus; assay: Agonist activity at MOR/CB1R/CB2R in Wistar rat brain membranes at 10 uM in presence of naloxone,rimonabant and AM630 after 60 mins by [35S]-GTPgammaS binding assay relative to control; format: cell membranes
In short: as §2

T3 sequence (P20272 whole entry, looked up, one chain of several): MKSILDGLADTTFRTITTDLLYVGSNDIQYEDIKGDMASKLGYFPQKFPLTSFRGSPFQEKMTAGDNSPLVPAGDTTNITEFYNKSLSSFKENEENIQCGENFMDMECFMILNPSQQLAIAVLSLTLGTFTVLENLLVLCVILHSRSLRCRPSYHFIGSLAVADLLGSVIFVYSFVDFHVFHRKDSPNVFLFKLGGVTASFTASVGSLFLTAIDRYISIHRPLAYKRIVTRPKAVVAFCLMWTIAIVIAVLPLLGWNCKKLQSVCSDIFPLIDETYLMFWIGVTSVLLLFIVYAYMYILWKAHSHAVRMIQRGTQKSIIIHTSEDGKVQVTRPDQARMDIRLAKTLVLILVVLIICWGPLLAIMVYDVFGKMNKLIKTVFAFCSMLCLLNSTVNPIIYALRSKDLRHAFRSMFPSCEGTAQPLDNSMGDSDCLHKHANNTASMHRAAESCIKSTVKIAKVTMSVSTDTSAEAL
T1 sequence (P33535 whole entry): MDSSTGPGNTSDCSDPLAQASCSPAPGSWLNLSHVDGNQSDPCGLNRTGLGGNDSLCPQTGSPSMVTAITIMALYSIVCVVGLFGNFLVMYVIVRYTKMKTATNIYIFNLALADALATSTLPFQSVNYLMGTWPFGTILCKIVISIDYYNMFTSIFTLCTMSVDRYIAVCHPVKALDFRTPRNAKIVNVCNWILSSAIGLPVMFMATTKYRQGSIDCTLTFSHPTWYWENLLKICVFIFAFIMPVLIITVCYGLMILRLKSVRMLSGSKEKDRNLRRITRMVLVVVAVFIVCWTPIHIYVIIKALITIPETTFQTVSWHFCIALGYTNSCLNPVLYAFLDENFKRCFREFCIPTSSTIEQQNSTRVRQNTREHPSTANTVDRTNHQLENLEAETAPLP
Kappa-type opioid receptor, sequence (P41144 whole entry): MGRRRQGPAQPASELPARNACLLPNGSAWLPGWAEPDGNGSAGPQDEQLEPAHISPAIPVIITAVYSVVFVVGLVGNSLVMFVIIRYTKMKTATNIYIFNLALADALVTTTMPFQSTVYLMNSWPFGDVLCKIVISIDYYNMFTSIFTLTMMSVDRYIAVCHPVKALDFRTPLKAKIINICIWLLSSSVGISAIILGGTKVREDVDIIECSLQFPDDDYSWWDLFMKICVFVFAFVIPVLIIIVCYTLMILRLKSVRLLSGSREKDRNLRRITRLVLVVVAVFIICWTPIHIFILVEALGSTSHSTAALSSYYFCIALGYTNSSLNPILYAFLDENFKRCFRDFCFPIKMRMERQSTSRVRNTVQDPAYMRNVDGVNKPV
Delta-type opioid receptor, sequence (P33533 whole entry): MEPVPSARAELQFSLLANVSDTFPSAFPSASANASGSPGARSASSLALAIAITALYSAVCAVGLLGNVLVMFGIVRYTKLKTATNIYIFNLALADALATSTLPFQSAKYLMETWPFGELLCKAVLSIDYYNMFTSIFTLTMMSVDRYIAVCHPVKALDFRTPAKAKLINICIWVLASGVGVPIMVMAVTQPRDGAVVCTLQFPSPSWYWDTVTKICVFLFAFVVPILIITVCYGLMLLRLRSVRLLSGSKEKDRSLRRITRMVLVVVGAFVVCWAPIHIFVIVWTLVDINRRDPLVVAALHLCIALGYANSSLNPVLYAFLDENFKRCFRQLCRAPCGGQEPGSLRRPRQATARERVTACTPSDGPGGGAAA
Cannabinoid receptor 1, sequence (P20272 whole entry): as the sequence (P20272 whole entry, looked up, one chain of several) above
Cannabinoid receptor 1 (Rattus norvegicus), sequence (P20272 whole entry): as the sequence (P20272 whole entry, looked up, one chain of several) above
Mu-type opioid receptor (Rattus norvegicus), sequence (P33535 whole entry): as the sequence (P33535 whole entry) above

| Compound | Ki [1] | Ki (Mu-type opioid receptor [2]) | Ki (Cannabinoid receptor [3]) | Emax (Rattus norvegicus [7]) | Ki (Cannabinoid receptor [9]) | EC50 [10] | Activity (Rattus norvegicus [12]) | Activity (Rattus norvegicus [13]) | Activity (Rattus norvegicus [14]) | Ki [17] | other results |
| --- | --- | --- | --- | --- | --- | --- | --- | --- | --- | --- | --- |
| C[C@@H](NC(=O)[C@@H](N)Cc1ccc(O)cc1)C(=O)NCC(=O)N[C@@H](Cc1ccccc1)C(N)=O | 173 nM | 0.8 nM | > 10000 nM | 157% | > 10000 nM | 191 nM | – | – | – | – | Activity (Rattus norvegicus [4]): 40 g; EC50 (Mu-type opioid receptor [5]): 154 nM; Activity (Rattus norvegicus [6]): Active; Activity (Rattus norvegicus [8]): 43 g |
| COc1ccc2c3c1O[C@H]1C(=O)CC[C@@]4(O)[C@@H](C2)N(C)CC[C@]314 [OXYCODONE] | – | – | – | – | – | – | 40 g | 43 g | Active | – | Activity (Rattus norvegicus [11]): Active |
| CCCCCn1cc(C(=O)c2cccc3ccccc23)c2ccccc21 | > 10000 nM | > 10000 nM | 2.9 nM | 163% | 3.4 nM | 69 nM | 42 g | 41 g | Active | > 10000 nM | Emax [15]: 1120 fmol/mg; Emax [16]: 167%; Activity [18]: 60%; Kd (Cannabinoid receptor [19]): 3.4 nM; Activity [20]: 65%; EC50 (Cannabinoid receptor [21]): 36 nM; Kd(app) (Cannabinoid receptor [22]): 6.5 nM; Kdiss [23]: 0.00175 s⁻¹; K [24]: 0.124 min⁻¹ |
| COc1ccc2c3c1O[C@H]1/C(=N\OCC(=O)NCCCCCCNC(=O)CCCCCn4cc(C(=O)c5cccc6ccccc56)c5ccccc54)CC[C@@]4(O)[C@@H](C2)N(C)CC[C@]314 | 172 nM | 18 nM | 12 nM | 147% | 34 nM | 215 nM | 47 g | 42 g | Active | 263 nM | Emax (Rattus norvegicus [25]): 146%; Emax [26]: 112%; EC50 (Mu-type opioid receptor [27]): 397 nM; Emax [28]: 122%; Emax [29]: 139%; EC50 (Cannabinoid receptor 1): 452 nM; EC50 (Cannabinoid receptor 2): 340 nM; Activity (Mus musculus): Active; Emax (Rattus norvegicus [30]): 100% |

From ChEMBL document CHEMBL4359826, “Preparation of bivalent agonists for targeting the mu opioid and cannabinoid receptors” (Eur J Med Chem, 2019)
